According to publication PMC5693607 (Cell chemical biology, 2017):

Key:
HDAC3 [1] = molecular target: T1, HDAC3 (Homo sapiens, UniProt O15379); format: cell-based; settings: MDA-MB-231 cells, inhibitor 2–12 hours; for photomate labeling (engagement) of HDAC3 after inhibitor treatment: then photomate 10 µM
Method in brief: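 MDA-MB-231 cells were grown 2 days in complete medium, then treated with inhibitor. They were then either lysed directly for Western blot or photolabeled: 10 µM probe for 40 min at 37 °C, ± SAHA 200 µM competitor, then 366 nm irradiation at 4 °C. Lysate (35.2 µg) was clicked to an 800 nm IRDye azide and separated on gel. HDAC3 was co-stained by antibody and imaged at 700/800 nm.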
Target sequence in this assay (O15379 whole entry): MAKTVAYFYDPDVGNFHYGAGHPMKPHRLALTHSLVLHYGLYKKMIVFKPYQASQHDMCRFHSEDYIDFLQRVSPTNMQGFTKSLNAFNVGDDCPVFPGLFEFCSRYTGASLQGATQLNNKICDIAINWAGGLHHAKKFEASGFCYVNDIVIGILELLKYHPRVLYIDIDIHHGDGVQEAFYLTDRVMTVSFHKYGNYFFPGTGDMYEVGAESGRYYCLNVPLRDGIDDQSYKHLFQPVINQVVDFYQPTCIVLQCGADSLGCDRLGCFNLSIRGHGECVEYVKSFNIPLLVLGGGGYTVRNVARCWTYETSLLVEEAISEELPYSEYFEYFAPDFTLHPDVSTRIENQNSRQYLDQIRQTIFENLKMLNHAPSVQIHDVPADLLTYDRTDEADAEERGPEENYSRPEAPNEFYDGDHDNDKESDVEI
Target sequence in this assay (Q9Y618 whole entry partner): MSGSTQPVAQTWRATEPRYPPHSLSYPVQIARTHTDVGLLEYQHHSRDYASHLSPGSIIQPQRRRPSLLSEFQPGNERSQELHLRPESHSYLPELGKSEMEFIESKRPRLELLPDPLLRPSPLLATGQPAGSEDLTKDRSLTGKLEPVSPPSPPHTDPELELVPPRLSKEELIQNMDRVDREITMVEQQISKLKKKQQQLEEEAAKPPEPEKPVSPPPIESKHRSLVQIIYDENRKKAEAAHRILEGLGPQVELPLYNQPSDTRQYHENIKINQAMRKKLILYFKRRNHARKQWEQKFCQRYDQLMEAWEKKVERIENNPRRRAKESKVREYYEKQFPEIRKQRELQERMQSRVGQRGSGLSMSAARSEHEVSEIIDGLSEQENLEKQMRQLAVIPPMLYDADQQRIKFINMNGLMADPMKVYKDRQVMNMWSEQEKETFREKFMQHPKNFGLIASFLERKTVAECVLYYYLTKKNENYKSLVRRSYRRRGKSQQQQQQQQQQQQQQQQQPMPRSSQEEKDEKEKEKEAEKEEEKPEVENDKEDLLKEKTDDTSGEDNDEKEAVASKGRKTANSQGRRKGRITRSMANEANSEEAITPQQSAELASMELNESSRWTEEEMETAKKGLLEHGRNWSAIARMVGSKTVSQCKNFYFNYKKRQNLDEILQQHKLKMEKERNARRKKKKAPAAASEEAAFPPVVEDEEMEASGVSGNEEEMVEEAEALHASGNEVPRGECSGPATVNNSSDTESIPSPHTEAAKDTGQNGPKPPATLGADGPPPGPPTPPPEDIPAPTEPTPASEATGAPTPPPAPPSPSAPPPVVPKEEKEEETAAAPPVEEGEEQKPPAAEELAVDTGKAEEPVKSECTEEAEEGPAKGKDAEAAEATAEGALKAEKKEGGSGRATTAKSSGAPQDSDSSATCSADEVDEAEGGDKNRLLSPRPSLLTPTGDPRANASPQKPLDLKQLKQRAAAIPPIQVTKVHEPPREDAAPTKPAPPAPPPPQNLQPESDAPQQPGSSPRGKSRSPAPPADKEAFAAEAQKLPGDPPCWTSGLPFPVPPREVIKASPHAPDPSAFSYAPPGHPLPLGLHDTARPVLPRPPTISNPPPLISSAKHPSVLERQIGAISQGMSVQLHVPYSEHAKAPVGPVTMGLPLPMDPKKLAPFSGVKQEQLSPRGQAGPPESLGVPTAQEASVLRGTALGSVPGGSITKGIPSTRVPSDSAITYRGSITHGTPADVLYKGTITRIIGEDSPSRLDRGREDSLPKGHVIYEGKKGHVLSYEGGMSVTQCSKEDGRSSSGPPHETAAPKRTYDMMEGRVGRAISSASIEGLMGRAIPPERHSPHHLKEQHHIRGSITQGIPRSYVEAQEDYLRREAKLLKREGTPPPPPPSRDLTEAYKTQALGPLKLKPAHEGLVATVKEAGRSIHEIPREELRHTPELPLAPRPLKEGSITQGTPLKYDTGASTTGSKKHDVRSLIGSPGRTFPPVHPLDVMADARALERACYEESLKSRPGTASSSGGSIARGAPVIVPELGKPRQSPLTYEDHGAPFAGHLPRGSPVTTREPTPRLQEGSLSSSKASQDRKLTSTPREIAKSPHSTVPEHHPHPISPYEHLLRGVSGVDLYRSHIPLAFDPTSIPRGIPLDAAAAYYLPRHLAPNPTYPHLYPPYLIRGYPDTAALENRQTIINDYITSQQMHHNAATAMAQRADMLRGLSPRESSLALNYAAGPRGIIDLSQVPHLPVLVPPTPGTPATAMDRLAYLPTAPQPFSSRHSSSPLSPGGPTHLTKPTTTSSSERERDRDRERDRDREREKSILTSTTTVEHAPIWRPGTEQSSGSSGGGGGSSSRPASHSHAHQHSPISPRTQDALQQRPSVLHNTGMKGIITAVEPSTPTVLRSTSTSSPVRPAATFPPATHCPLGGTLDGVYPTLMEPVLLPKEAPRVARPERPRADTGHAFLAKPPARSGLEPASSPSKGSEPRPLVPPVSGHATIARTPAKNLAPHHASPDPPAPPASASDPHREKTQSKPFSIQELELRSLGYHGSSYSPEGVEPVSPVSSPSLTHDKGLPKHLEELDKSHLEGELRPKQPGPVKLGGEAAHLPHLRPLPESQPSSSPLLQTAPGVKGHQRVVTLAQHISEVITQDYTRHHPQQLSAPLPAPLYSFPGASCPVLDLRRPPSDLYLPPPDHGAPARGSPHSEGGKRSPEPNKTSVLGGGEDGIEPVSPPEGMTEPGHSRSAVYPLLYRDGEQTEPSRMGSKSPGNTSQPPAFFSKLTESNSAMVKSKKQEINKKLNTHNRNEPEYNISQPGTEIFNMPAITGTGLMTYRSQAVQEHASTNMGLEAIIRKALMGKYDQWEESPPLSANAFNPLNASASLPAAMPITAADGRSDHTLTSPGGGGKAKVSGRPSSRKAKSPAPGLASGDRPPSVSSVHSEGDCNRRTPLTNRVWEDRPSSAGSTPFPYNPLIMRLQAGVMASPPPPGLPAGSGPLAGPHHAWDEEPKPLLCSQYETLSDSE
Target sequence in this assay (O60907 whole entry partner): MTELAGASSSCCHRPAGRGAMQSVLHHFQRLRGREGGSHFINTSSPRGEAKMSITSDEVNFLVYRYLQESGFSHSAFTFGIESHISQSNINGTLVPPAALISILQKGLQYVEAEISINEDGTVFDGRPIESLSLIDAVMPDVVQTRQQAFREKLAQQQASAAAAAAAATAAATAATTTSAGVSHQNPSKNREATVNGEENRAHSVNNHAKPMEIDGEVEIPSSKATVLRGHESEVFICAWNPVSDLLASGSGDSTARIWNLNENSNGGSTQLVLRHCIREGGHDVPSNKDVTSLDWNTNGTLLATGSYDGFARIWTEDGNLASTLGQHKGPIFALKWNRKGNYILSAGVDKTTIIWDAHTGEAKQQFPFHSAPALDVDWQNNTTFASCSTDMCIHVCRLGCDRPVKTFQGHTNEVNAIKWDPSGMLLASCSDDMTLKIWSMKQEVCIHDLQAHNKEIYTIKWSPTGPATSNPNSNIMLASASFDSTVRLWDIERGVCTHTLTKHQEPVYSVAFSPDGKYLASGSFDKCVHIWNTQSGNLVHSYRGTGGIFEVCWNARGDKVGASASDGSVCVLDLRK
Target sequence in this assay (Q13227 whole entry partner): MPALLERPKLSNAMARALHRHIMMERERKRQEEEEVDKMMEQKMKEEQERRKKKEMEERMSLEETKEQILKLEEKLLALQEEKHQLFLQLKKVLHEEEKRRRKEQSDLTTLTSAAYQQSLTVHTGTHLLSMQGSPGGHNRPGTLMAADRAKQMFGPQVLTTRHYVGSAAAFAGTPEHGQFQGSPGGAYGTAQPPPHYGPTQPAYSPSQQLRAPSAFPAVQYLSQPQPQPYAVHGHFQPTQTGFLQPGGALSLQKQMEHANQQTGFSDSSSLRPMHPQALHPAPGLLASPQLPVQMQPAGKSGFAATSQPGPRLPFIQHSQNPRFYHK

HDAC3 [2] = molecular target: T1, HDAC3; assay: Treatment followed by in situ photolabeling and Western blot, MCF-7 cells; format: cell-based
Method in brief: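 MCF-7 cells received TNF-α or vehicle, then photomate 10 µM (± SAHA 200 µM) for 40 min at 37 °C. They were irradiated at 366 nm (35 J/cm2) at 4 °C. Lysate (35.2 µg) was clicked to azide 800CW IRDye (90 min rt), gel-separated and fluorescence-imaged. HDAC3 and phospho-HDAC3 were detected by Western blot with IRDye secondaries.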

[3] = system: recombinant class I and II HDACs; assay: Photolabeling of recombinant proteins, gel based visualization; format: binding
recombinant HDAC1 = recombinant HDAC1 (Homo sapiens, UniProt Q13547); assay: Fluorogenic enzymatic assay, recombinant HDAC1; format: biochemical
Sequence of recombinant HDAC1 (Q13547 whole entry, canonical isoform): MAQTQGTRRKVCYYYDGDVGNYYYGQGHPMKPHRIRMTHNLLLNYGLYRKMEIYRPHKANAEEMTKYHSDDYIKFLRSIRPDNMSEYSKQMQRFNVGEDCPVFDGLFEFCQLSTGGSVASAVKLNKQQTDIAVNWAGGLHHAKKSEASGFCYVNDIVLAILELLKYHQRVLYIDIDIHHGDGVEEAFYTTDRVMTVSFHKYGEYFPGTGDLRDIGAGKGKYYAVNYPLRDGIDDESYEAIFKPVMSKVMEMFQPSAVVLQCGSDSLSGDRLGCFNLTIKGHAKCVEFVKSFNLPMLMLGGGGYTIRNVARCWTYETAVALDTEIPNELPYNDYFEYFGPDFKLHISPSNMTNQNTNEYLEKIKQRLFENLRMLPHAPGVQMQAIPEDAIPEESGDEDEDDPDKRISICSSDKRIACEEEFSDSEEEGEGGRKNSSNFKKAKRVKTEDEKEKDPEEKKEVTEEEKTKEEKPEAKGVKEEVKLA
Method in brief: (§1)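 Deacetylase activity of recombinant human class I HDAC isoforms was measured with a fluorogenic assay following previously published procedures. Inhibition is reported as log IC50, as the average ± s.e. of n=3.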

recombinant HDAC2 = recombinant HDAC2 (Homo sapiens, UniProt Q92769); assay: Fluorogenic enzymatic assay, recombinant HDAC2; format: biochemical
Sequence of recombinant HDAC2 (Q92769 whole entry): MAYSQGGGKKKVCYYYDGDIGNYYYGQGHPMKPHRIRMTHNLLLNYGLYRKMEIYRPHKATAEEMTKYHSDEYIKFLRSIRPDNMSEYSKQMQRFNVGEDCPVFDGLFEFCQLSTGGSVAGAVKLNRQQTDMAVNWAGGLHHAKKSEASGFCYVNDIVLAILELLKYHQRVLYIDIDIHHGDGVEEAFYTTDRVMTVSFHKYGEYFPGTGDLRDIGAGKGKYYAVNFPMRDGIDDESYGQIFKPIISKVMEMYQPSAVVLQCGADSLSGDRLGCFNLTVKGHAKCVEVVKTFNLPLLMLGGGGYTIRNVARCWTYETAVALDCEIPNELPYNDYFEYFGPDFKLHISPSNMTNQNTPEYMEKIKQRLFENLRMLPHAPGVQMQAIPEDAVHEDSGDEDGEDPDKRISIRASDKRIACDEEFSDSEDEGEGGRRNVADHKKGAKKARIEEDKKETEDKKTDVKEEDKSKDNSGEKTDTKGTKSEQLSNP
Method in brief: as §1

HDAC3 [4] = molecular target: T1, HDAC3; assay: Fluorogenic enzymatic assay, recombinant HDAC3; format: biochemical
Method in brief: as §1
Target sequence in this assay (O15379 whole entry): as the sequence (O15379 whole entry) above
Target sequence in this assay (Q9Y618 395-489 partner limits assumed): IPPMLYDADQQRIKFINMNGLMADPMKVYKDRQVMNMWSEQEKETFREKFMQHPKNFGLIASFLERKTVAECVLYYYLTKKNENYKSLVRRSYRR

recombinant HDAC8 = molecular target: T2, recombinant HDAC8 (Homo sapiens, UniProt Q9BY41); assay: Fluorogenic enzymatic assay, recombinant HDAC8; format: biochemical
T2 sequence (Q9BY41 1-377): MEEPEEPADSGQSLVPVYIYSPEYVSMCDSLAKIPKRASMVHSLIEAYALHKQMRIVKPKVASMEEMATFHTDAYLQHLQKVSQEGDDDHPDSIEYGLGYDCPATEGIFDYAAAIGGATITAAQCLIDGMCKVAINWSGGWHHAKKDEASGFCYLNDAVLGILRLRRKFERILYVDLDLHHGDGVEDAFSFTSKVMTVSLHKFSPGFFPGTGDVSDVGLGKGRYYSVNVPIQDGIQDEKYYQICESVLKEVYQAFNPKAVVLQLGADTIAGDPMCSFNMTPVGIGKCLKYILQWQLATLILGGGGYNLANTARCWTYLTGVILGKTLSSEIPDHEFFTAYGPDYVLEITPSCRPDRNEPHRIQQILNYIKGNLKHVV
Method in brief: as §1

recombinant HDAC4 = recombinant HDAC4 (Homo sapiens, UniProt P56524); assay: Fluorogenic enzymatic assay, recombinant HDAC4; format: biochemical
class I and II HDACs [5] = molecular target: T3, class I and II HDACs (Homo sapiens, UniProt O15379); format: cell-based; settings: P<.0001
T3 sequence (O15379 whole entry): as the sequence (O15379 whole entry) above
Method in brief: (§2)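 Cells at 90% confluence were pretreated with SAHA (200 µM) or DMSO, then given photomate 10 µM for 40 min at 37 °C. They were cooled to 4 °C and irradiated at 366 nm (35 J/cm2). Lysate (1 mg) was clicked to azide-biotin (1.5× probe; TCEP, TBTA, CuSO4; 90 min rt), then enriched on streptavidin beads and in-gel digested. Proteins reduced ≥50% by SAHA were scored.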

class I and II HDACs [6] = format: cell-based, Human; settings: seven breast cancer cell lines, photomate 10 µM
Method in brief: as §2

class I and II HDACs [7] = molecular target: T3, class I and II HDACs; assay: In situ photolabeling of MCF-7 cells, enrichment, Western blot and MS/MS; format: cell-based; settings: MCF-7 cells and other luminal cell types
Method in brief: (§3)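 MCF-7 cells at 90% confluence were pretreated with SAHA (200 µM) or DMSO, then given 10 µM test compound for 40 min at 37 °C. Cells were cooled to 4 °C, irradiated at 366 nm (35 J/cm2) and lysed in HEPES pH 7.5 buffer. Lysate was click-conjugated to biotin azide (CuSO4/TBTA/TCEP, 90 min, rt), then streptavidin-enriched for Western blot or in-gel tryptic MS/MS. A hit was a protein reduced ≥50% by SAHA and absent in DMSO controls.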

class I and II HDACs [8] = assay: as above; format: cell-based, Human; settings: MCF-7 cells
Method in brief: as §3

TNBC cells = assay: Efficacy in breast cancer cells; format: cell-based, Human; settings: Figure S2B
[9] = MCF-7 cells stimulated with TNF-α, compared to TNF-α alone

| photomate labeling (engagement) of HDAC3 after inhibitor treatment (HDAC3 [1]) | photomate labeling of HDAC3 after treatment (HDAC3 [2]; MCF-7 cells) | HDAC3 phosphorylation after inhibitor treatment (HDAC3 [1]) | Compound | also measured |
| --- | --- | --- | --- | --- |
| no change | – | – | O=C(c1ccc(Nc2nccc(-c3cc4ccccc4s3)n2)cc1)N1CCC(N2CCCC2)CC1 [IKK-16] | – |
| – | no increase | – | CC/C(=C(\c1ccccc1)c1ccc(OCCN(C)C)cc1)c1ccccc1 [tamoxifen] | HDAC3 phosphorylation after treatment (HDAC3 [2]; MCF-7 cells): no increase |
| did not affect | – | did not affect | COc1ccc(CNC(=O)Nc2ncc([N+](=O)[O-])s2)cc1 [AR-A014418] | – |
| – | had no effect | – | EGF: MAPK stimulating growth factor | – |
| abolished the labeling of HDAC3 | – | complete loss of HDAC3 phosphorylation | Oc1c2ccccc2c2c3c(cccc13)N=N2 [SP600125] | – |
| – | – | – | O=C(CCCCCCC(=O)Nc1ccccc1)NO [SAHA, suberoyl anilide hydroxamic acid] | photomate labeling of HDAC isoforms upon co-incubation with competitor ([3]; SAHA 200 µM, photomate 10 µM): Labeling of all HDAC isoforms was lost |
| – | induces specific labeling of HDAC3 | – | TNF-α | – |
| – | had no effect | – | IGF-1: MAPK stimulating growth factor | – |
| decreased | – | decreased | CCOc1nc(NC(=O)Cc2cc(OC)ccc2OC)cc(N)c1C#N [TCS 6o] | HDAC3 phosphorylation, JNK inhibitor pretreatment then TNF-α (HDAC3 [2]; [9]): decrease in HDAC3 labeling and phosphorylation; photomate labeling of HDAC3, JNK inhibitor pretreatment then TNF-α (HDAC3 [2]; [9]): decrease in HDAC3 labeling and phosphorylation |
| – | – | – | C#CCN(CCCCCC(=O)NO)Cc1c(F)c(F)c(N=[N+]=[N-])c(F)c1F [photomate, 6-((4-Azido-2,3,5,6-tetrafluorobenzyl)(prop-2-yn-1-yl)amino)-N-hydroxyhexanamide] | IC50 (recombinant HDAC1): 417 nM; IC50 (recombinant HDAC2): 132 nM; IC50 (HDAC3 [4]): 109 nM; IC50 (recombinant HDAC8): 2270 nM; IC50 (recombinant HDAC4): 20100 nM; relative potency or affinity based on inhibition or labeling (isoform selectivity) ([3]; recombinant HDAC1, 2, 3, 8 and 4): nonselective for HDAC1, 2 and 3 but shows decreased potency and affinity with respect to HDAC8 and the class II HDAC4; HDAC3 enriched from TNBC cell lines in comparison to luminal subtypes (class I and II HDACs [5]): increased amounts of HDAC3 were enriched from TNBC cell lines; HDAC isoforms enriched across cell lines (class I and II HDACs [6]): ubiquitously targeted and enriched HDAC1, 2 and 9 from every cell line; engagement of HDAC3 in cells (class I and II HDACs [7]): could not be detected; HDAC targets identified by MS/MS and Western blot (class I and II HDACs [8]): HDAC1 and 2 were the only HDAC targets; efficacy in TNBC cells (TNBC cells): increased efficacy in TNBC cells |

| Compound | photomate labeling (engagement) of HDAC3 after inhibitor treatment (HDAC3 [1]) | photomate labeling of HDAC3 after treatment (HDAC3 [2]; MCF-7 cells) | HDAC3 phosphorylation after inhibitor treatment (HDAC3 [1]) | also measured |
| --- | --- | --- | --- | --- |
| Oc1ccc(-c2nc(-c3ccncc3)c(-c3ccc(F)cc3)[nH]2)cc1 [SB202190] | increased labeling | – | – | – |
| O=c1cc(N2CCOCC2)oc2c(-c3ccccc3)cccc12 [LY294002] | Neither of the compounds induced any change | – | Neither of the compounds induced any change | – |
| Brc1c(Br)c(Br)c2n[nH]nc2c1Br [TBB] | Neither of the compounds induced any change | – | Neither of the compounds induced any change | – |
